Assay [1] deals with MDA-MB-231. Nature of the assay: Growth inhibition of retinoid-resistant MDA-MB-231 cells after 72 hrs. The format is functional, cell-based. As to conditions: Homo sapiens, MDA-MB-231, 72 h. In outline:
(§1)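 Cells seeded at 2 × 10^3 per well for H292 and DU-145 (RPMI-1640, 10% FBS) or 4 × 10^3 for MDA-MB-231 (DMEM, 10% FBS), 37 °C, 6% CO2. After 24 h attachment, treated 72 h with compound in Me2SO (0.1% final); media and compound renewed at 48 h. Viable cells by MTS reduction; triplicates per concentration.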

Assay [2] can be described thus: Growth inhibition of retinoid-resistant H292 cells at 1 uM relative to control. Format: functional. The settings on record: Homo sapiens, NCI-H292. Put shortly: as §1
Assay [3] relates to KG-1. Kind of assay: Inhibition of cell proliferation in retinoid-resistant KG1 cells after 48 hrs. Format: functional, cell-based. The settings on record: Homo sapiens, KG-1, 48 h. In outline: (§2)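 KG-1 cells grown in RPMI-1640 with 5% heat-inactivated FBS and gentamycin, seeded in 3 mL medium plus 5% FBS, incubated overnight. Compound then added in Me2SO (0.1% final), cells incubated for the stated time, harvested and counted by hemocytometer.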

Assay [4] deals with T1, Tyrosine-protein phosphatase non-receptor type 11 (Homo sapiens, UniProt Q06124).
T1 sequence (Q06124 whole entry): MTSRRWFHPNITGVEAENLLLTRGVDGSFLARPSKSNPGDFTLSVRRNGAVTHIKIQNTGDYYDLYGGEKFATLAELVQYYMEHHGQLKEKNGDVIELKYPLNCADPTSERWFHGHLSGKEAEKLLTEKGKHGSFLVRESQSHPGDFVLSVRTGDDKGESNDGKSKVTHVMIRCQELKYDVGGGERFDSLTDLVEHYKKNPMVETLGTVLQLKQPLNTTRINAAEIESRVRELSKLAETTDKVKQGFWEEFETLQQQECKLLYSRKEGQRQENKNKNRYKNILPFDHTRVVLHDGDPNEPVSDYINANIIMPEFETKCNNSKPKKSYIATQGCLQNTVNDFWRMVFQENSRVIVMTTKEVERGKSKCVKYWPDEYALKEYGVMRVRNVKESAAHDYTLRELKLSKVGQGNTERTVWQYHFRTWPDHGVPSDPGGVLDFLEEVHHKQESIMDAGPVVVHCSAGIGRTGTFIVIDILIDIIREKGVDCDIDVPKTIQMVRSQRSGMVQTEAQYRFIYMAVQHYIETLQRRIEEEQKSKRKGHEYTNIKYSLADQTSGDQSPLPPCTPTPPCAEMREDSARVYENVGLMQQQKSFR
Nature of the assay: Inhibition of SHP2 PTP by fluorescence spectroscopy.

Assay [5] deals with DU-145. Kind of assay: Growth inhibition of retinoid-resistant DU145 cells after 72 hrs. Format: functional, cell-based. The settings on record: Homo sapiens, DU-145, 72 h. Put shortly:
as §1

Assay [6] has as its system KG-1. Nature of the assay: Growth inhibition of retinoid-resistant KG1 cells at 5 uM after 48 hrs. Format: functional. The settings on record: Homo sapiens, KG-1, 48 h. In outline: as §2
Assay [7] concerns DU-145. Kind of assay: Growth inhibition of retinoid-resistant DU145 cells at 1 uM relative to control. Format: functional. As to conditions: Homo sapiens. In outline: as §1
Assay [8] in a line: Growth inhibition of retinoid-resistant H292 cells after 72 hrs. Format: functional, cell-based. As to conditions: Homo sapiens, NCI-H292, 72 h. Put shortly:
as §1

Assay [9] deals with KG-1. Nature of the assay: Induction of apoptosis in retinoid-resistant KG1 cells at 1 uM after 48 hrs. Format: functional, Homo sapiens. Put shortly:
(§3)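 Apoptotic cells scored by acridine orange staining. KG-1, HL-60R or MDA-MB-231 cells seeded in medium with 5% FBS, incubated overnight, then exposed to compound in Me2SO (0.1% final) for the stated time.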

In assay [10] the test system is KG-1. Nature of the assay: Induction of apoptosis in retinoid-resistant KG1 cells at 5 uM after 48 hrs. The format is functional, Homo sapiens. Put shortly: as §3
For assay [11], the target named is T2, Nuclear receptor subfamily 0 group B member 2 (Homo sapiens) (UniProt Q15466).
T2 sequence (whole entry): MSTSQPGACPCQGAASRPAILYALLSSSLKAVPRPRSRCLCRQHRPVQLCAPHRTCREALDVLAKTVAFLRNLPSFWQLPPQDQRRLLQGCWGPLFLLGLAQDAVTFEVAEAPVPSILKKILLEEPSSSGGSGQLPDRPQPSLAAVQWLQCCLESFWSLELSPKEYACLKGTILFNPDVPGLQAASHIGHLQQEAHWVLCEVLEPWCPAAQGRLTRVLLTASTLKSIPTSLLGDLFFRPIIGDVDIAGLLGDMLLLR
Nature of the assay: Displacement of [5,5'-3H2]AHPN from recombinant human GST-SHP partner nuclear orphan receptor at 50 uM. In outline: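 GST–human SHP fusion (150–500 ng) on glutathione-Sepharose beads preincubated on ice 45 min with unlabeled compound (50 µM final) in 0.4 mL binding buffer. [5,5′-3H2]AHPN (5 nM final) then added for 2 h at 4 °C. Beads washed, counted by scintillation directly or after elution with 50 mM NaHCO3/1% SDS.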

The subject of assay [12] is MDA-MB-231. Kind of assay: Growth inhibition of retinoid-resistant MDA-MB-231 cells at 1 uM relative to control. The format is functional. As to conditions: Homo sapiens. In outline: as §1
The nature of assay [13]: Growth inhibition of primary HMVE cells at 1 uM after 72 hrs. Format: functional. As to conditions: Homo sapiens. In outline:
(§4)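 Primary HMVE cells, 1 × 10^4 per well in EGM-MV medium, incubated 1 h at 37 °C. Compound in Me2SO added, or Me2SO alone (0.5% final). After 72 h at 37 °C, cells detached with trypsin/EDTA and counted by hemocytometer; three replicates.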

For assay [14], the system named is KG-1. Nature of the assay: Inhibition of cell proliferation in retinoid-resistant KG1 cells at 1 uM after 48 hrs relative to control. As to conditions: Homo sapiens, KG-1, 48 h. Format: functional. Put shortly: as §2
Assay [15] has as its target Receptor-type tyrosine-protein phosphatase C, CD45 (Homo sapiens) (UniProt P08575). Nature of the assay: Inhibition of CD45 PTP at 10 uM relative to control by fluorescence spectrometry.
A short description of assay [16]: Induction of apoptosis in HMVE cells at 0.5 uM after 20 hrs relative to adriamycin. The format is functional, Homo sapiens. In outline: (§5)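 HMVE cells (6 × 10^4 per well) seeded in EGM-MV, incubated 6 h at 37 °C. Then treated 20 h with compound (10–500 nM), 1.0 µM doxorubicin or Me2SO (0.5% final). Cytoplasmic histone-associated DNA fragments in lysate supernatant measured by Cell Death Detection ELISA; triplicates.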

Assay [17] is described as follows: Antiproliferative activity against HMVE cells. The format is functional, cell-based. The settings on record: Homo sapiens.
Assay [18] in a line: Inhibition of HMVE cell proliferation at 0.5 uM relative to control. The format is functional. As to conditions: Homo sapiens.
For assay [19], the system named is HMVE. Kind of assay: Inhibition of HMVE cell tubule formation in Matrigel after 18 hrs. Format: functional, cell-based. The settings on record: Homo sapiens. In outline:
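Trypsinized HMVE cells (5 × 10^4 per well in EGM-MV) plated on gelled Matrigel, held 1 h at 37 °C, then exposed 18 h at 37 °C to 0.25 or 1.0 µM compound or Me2SO (0.05% final). Total tube length measured from phase-contrast images, four random fields per well, three replicates.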

The nature of assay [20]: Growth inhibition of primary HMVE cells after 72 hrs. As to conditions: Homo sapiens. The format is functional, cell-based. Put shortly: as §4
Assay [21] deals with MDA-MB-231. Nature of the assay: Induction of apoptosis in MDA-MB-231 cells at 1 uM after 96 hrs. The format is functional, Homo sapiens. Put shortly:
as §3

Assay [22] has as its system HMVE. Nature of the assay: Inhibition of HMVE cell migration through Matrigel after 5 hrs. As to conditions: Homo sapiens. The format is functional, cell-based. Put shortly:
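Transwell inserts (8 µm pores) with undersides coated with Matrigel (30 µg/mL), blocked with 1% BSA. HMVE cells from 80% confluent cultures, released enzyme-free, were placed in inserts with compound (0.05–500 nM) or Me2SO (0.01% final). After 5 h at 37 °C, cells on underside fixed, stained with Diff-Quick and counted in three high-power fields per well; mean ± SD of three replicates.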

Assay [23] has as its system HMVE. Kind of assay: Induction of apoptosis in HMVE cells assessed as increase in oligonucleosome levels after 20 hrs by ELISA. The format is functional, cell-based. As to conditions: Homo sapiens. Put shortly: as §5
(An ELISA detects its analyte on a solid surface through an enzyme-linked reagent.)

Assay [24] has as its system MDA-MB-231. Nature of the assay: Induction of apoptosis in retinoid-resistant MDA-MB-231 cells at 2 uM after 96 hrs. The format is functional, Homo sapiens.
Assay [25] concerns MDA-MB-231. Kind of assay: Induction of apoptosis in retinoid-resistant MDA-MB-231 cells at 1 uM after 96 hrs. Format: functional, Homo sapiens. In outline:
as §3

Assay [26] in a line: Induction of apoptosis in tran-RA-resistant HL60R cells at 1 uM after 24 hrs. Format: functional, Homo sapiens.
Another assay has as its system Mus musculus. Kind of assay: Inhibition of TPA-induced ornithine decarboxylase in mouse dorsal epidermis applied topically after 1 hr. The format is functional.

The source made the active and inactive calls. The calls are words filed in the database; no cut-off is given here.

Chain of Receptor-type tyrosine-protein phosphatase C, CD45 (Homo sapiens) (P08575 whole entry, looked up, the tested form may be a part): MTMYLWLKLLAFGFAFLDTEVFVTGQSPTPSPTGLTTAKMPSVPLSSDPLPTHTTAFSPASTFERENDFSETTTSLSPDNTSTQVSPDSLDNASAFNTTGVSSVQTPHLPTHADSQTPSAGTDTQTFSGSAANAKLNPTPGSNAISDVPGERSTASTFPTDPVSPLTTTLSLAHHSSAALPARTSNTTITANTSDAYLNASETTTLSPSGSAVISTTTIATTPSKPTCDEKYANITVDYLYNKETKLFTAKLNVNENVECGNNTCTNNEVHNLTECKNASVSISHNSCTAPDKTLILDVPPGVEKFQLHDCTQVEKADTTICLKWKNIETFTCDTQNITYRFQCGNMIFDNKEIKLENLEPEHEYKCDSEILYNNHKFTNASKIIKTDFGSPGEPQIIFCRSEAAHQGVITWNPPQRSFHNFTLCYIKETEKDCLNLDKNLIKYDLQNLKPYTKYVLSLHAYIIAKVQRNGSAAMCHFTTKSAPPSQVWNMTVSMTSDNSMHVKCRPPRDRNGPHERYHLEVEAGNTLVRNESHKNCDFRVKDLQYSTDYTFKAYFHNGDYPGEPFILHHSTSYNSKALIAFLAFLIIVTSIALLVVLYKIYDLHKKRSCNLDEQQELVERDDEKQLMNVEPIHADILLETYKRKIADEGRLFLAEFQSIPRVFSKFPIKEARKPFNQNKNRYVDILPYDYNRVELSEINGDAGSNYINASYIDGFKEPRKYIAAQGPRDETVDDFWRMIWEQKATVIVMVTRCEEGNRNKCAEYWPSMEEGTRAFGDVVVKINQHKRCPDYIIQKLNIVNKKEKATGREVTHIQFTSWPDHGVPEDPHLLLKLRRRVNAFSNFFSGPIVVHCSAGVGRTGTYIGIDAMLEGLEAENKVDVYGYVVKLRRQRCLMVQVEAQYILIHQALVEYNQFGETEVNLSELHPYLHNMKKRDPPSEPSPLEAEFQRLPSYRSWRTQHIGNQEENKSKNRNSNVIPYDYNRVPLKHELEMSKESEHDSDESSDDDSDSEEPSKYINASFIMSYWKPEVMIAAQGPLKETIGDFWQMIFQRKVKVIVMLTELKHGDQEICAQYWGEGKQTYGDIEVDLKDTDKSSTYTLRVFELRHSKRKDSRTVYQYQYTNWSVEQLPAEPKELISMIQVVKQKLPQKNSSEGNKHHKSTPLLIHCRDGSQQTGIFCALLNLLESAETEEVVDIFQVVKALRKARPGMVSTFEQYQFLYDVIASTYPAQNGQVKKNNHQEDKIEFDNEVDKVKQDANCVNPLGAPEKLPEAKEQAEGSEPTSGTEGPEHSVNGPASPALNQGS

As to `O=C1NC(=O)/C(=C/c2ccc(-c3ccc(O)c(C45CC6CC(CC(C6)C4)C5)c3)c(Cl)c2)S1`, the IC50 in the assay on MDA-MB-231 [1] stood at 18000 nM; with KG-1 [3], 14000 nM; in [4], 2200 nM; in the assay on DU-145 [5] it was 3700 nM; in assay [8] it was 3600 nM. Further, the inhibition at 1 µM in [2] was found to be 17%; in the assay with DU-145 [7], 17%; in the assay on MDA-MB-231 [12], 0%; in assay [13], 30%; with KG-1 [14], 28%. This compound displayed an inhibition at 5 µM in the assay on KG-1 [6] of 41%. In addition, the Activity in the assay with KG-1 [9] is 8%; in the assay on KG-1 [10], 10%; in [11], 37%. Besides, in assay [15], the inhibition stood at 53%.

On to `O=C(O)/C=C/c1ccc(-c2ccc(O)c(C34CC5CC(CC(C5)C3)C4)c2)c(Cl)c1`, for which the Activity in [16] was 64%; in the assay with MDA-MB-231 [21], 43%; with KG-1 [9], 30%; in the assay on KG-1 [10], 55%; in the assay with HMVE [23] it was “Dose-dependent effect”; in assay [11] it was 87%. Moreover, the IC50 in the assay with MDA-MB-231 [1] amounted to 1800 nM; in assay [17] it was 300 nM; in the assay with KG-1 [3] it was 300 nM; in the assay on DU-145 [5], 500 nM; in assay [20] it was 300 nM; in [8], 400 nM. In assay [18], this compound displayed an inhibition at 0.5 µM of 60%. In addition, the result with HMVE [19] and in the assay on HMVE [22] was inactive. In addition, the inhibition at 1 µM in assay [2] came out at 79%; in the assay on DU-145 [7], 76%; in the assay with MDA-MB-231 [12], 32%; in the assay with KG-1 [14] it was 44%. For the same compound, the inhibition at 5 µM with KG-1 [6] was found to be 67%.

For the compound `O=C(O)c1cccc2c(-c3ccc(O)c(C45CC6CC(CC(C6)C4)C5)c3)cccc12`, in the assay on MDA-MB-231 [24], the Activity worked out at 4%.

For the compound `O=C(O)c1ccc2cc(-c3ccc(O)c(C45CC6CC(CC(C6)C4)C5)c3)ccc2c1` [O-DEMETHYLATED ADAPALENE], in [17], the IC50 was 300 nM. Moreover, the figures for the Activity (with MDA-MB-231 [25]; in assay [26]; in assay [11]) were 46%, 98% and 53%, respectively. In the assay with Mus musculus, this compound gave an ID50 of 66 nmol.

The IC50 is the concentration at which inhibition is half-maximal. Lower therefore signals inhibition by little substance. Usually inhibition stands for how much of the control response was suppressed. Higher therefore signals a response far below the control.
